Assay results published in ChEMBL document CHEMBL1833842, “1,3-Dihydro-2H-indol-2-ones derivatives: design, synthesis, in vitro antibacterial, antifungal and antitubercular study” (2011).
Converted amounts (≈) assume the structure as drawn.

Legend:
Bacillus subtilis = experiment: Antibacterial activity against 10^8 CFU/mL Bacillus subtilis MTCC 441 by broth microdilution method; assay type: functional
Outline: (§1)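 MTCC bacterial strains from IMTECH Chandigarh were grown in Mueller-Hinton broth, which was also used to dilute the compounds. Inoculum was turbidity-adjusted to 10⁸ CFU/mL, and DMSO served as diluent. Compounds from a 2000 stock were screened first at 500, 250 and 125; actives were retested in a second dilution series. Tubes were incubated overnight at 37 °C, and MIC was the lowest concentration with no visible growth. Clear tubes were subcultured overnight at 37 °C to tell bacteriostatic from bactericidal.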

Streptococcus pyogenes = experiment: Antibacterial activity against 10^8 CFU/mL Streptococcus pyogenes MTCC 442 by broth microdilution method; assay type: functional; outline: as §1
Staphylococcus aureus = experiment: Antibacterial activity against 10^8 CFU/mL Staphylococcus aureus MTCC 96 by broth microdilution method; assay type: functional; outline: as §1
Salmonella typhi = experiment: Antibacterial activity against 10^8 CFU/mL Salmonella typhi MTCC 98 by broth microdilution method; assay type: functional, Salmonella enterica subsp. enterica serovar Typhi
Outline: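 Broth microdilution in Mueller-Hinton broth with MTCC strains, inoculum adjusted by turbidity to 10⁸ CFU/mL. Compounds were diluted from DMSO. Primary screen used 500, 250 and 125 concentrations, and actives were serially diluted further. Tubes were incubated overnight at 37 °C. MIC was the lowest concentration with no visible growth. Clear tubes were subcultured overnight at 37 °C to judge bacteriostatic versus bactericidal.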

Klebsiella pneumoniae = experiment: Antibacterial activity against 10^8 CFU/mL Klebsiella pneumoniae MTCC 109 by broth microdilution method; assay type: functional; outline: as §1
Escherichia coli = experiment: Antibacterial activity against 10^8 CFU/mL Escherichia coli MTCC 443 by broth microdilution method; assay type: functional; outline: as §1
Pseudomonas aeruginosa = experiment: Antibacterial activity against 10^8 CFU/mL Pseudomonas aeruginosa MTCC 1688 by broth microdilution method; assay type: functional; outline: as §1
[1] = test system: Mycobacterium tuberculosis; experiment: Antituberculosis activity against 5 x 10^4 inoculum per tube Mycobacterium tuberculosis H37Rv after 24 hrs by Lowenstein-Jensen method; assay type: functional
Outline: (§2)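 Conventional Lowenstein-Jensen method. Compound dilutions were made from a DMSO stock and added to liquid L-J medium, which was sterilized by inspissation. Tubes were incubated 24 h at 37 °C, then streaked with H37Rv (5 × 10⁴ bacilli per tube) harvested into 0.85% saline. Growth was checked at 12, 22 and 28 days at 37 °C against medium-only controls. MIC was the concentration giving no colonies or <20 colonies.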

Aspergillus clavatus = experiment: Antifungal activity against 10^8 CFU/mL Aspergillus clavatus MTCC 1323 by broth microdilution method; assay type: functional
Outline: (§3)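 Fungal MTCC cultures came from IMTECH Chandigarh. Mueller-Hinton broth served as growth and dilution medium, with DMSO as diluent. Inoculum was set to 10⁸ CFU/mL by turbidity. Serial dilutions from a 2000 stock gave a primary screen at 500, 250 and 125, followed by a secondary dilution series for actives. MIC was the lowest concentration inhibiting growth.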

Aspergillus niger = experiment: Antifungal activity against 10^8 CFU/mL Aspergillus niger MTCC 282 by broth microdilution method; assay type: functional; outline: as §3
Candida albicans = experiment: Antifungal activity against 10^8 CFU/mL Candida albicans MTCC 227 by broth microdilution method; assay type: functional; outline: as §3
[2] = test system: Mycobacterium tuberculosis; experiment: Antituberculosis activity against 5 x 10^4 bacilli per tube Mycobacterium tuberculosis H37Rv assessed as growth inhibition at 1000 ug/mL incubated for 24 hrs measured after 28 days; assay type: functional; conditions: read-out: GI; outline: as §2
[3] = test system: Mycobacterium tuberculosis; experiment: Antituberculosis activity against 5 x 10^4 bacilli per tube Mycobacterium tuberculosis H37Rv assessed as growth inhibition at 50 ug/mL incubated for 24 hrs measured after 28 days; assay type: functional; conditions: read-out: GI; outline: as §2
[4] = test system: Mycobacterium tuberculosis; experiment: Antituberculosis activity against 5 x 10^4 bacilli per tube Mycobacterium tuberculosis H37Rv assessed as growth inhibition at 250 ug/mL incubated for 24 hrs measured after 28 days; assay type: functional; conditions: read-out: GI; outline: as §2
[5] = test system: Mycobacterium tuberculosis; experiment: Antituberculosis activity against 5 x 10^4 bacilli per tube Mycobacterium tuberculosis H37Rv assessed as growth inhibition at 100 ug/mL incubated for 24 hrs measured after 28 days; assay type: functional; conditions: read-out: GI; outline: as §2
[6] = test system: Mycobacterium tuberculosis; experiment: Antituberculosis activity against 5 x 10^4 bacilli per tube Mycobacterium tuberculosis H37Rv assessed as growth inhibition at 62.5 ug/mL incubated for 24 hrs measured after 28 days; assay type: functional; conditions: read-out: GI; outline: as §2
[7] = test system: Mycobacterium tuberculosis; experiment: Antituberculosis activity against 5 x 10^4 bacilli per tube Mycobacterium tuberculosis H37Rv assessed as growth inhibition at 0.20 ug/mL incubated for 24 hrs measured after 28 days; assay type: functional; conditions: read-out: GI; outline: as §2
[8] = test system: Mycobacterium tuberculosis; experiment: Antituberculosis activity against 5 x 10^4 inoculum per tube Mycobacterium tuberculosis H37Rv assessed as growth inhibition at 500 ug/mL incubated for 24 hrs measured after 28 days; assay type: functional; conditions: read-out: GI; outline: as §2

## CCn1cc(C(=O)O)c(=O)c2cc(F)c(N3CCNCC3)cc21 [NORFLOXACIN]
Bacillus subtilis
  MIC99: 10 µg/mL (≈ 31.3 µM)
Streptococcus pyogenes
  MIC99: 10 µg/mL (≈ 31.3 µM)
Staphylococcus aureus
  MIC99: 10 µg/mL (≈ 31.3 µM)
Salmonella typhi; Salmonella enterica
  MIC99: 10 µg/mL (≈ 31.3 µM)
Klebsiella pneumoniae
  MIC99: 10 µg/mL (≈ 31.3 µM)
Escherichia coli
  MIC99: 10 µg/mL (≈ 31.3 µM)
Pseudomonas aeruginosa
  MIC99: 10 µg/mL (≈ 31.3 µM)

## CC1=C(c2nnc(/N=C3\C(=O)Nc4ccc(I)cc43)s2)C(c2ccccc2)NC(=O)N1 (stereo not drawn)
[1]
  MIC: 1000 µg/mL (≈ 1840 µM)
Aspergillus clavatus
  MIC: > 1000 µg/mL
Aspergillus niger
  MIC: > 1000 µg/mL
Candida albicans
  MIC: > 1000 µg/mL
Bacillus subtilis
  MIC99: 250 µg/mL (≈ 461 µM)
Streptococcus pyogenes
  MIC99: 200 µg/mL (≈ 369 µM)
Staphylococcus aureus
  MIC99: 250 µg/mL (≈ 461 µM)
Salmonella typhi; Salmonella enterica
  MIC99: 250 µg/mL (≈ 461 µM)
Klebsiella pneumoniae
  MIC99: 250 µg/mL (≈ 461 µM)
Escherichia coli
  MIC99: 250 µg/mL (≈ 461 µM)
Pseudomonas aeruginosa
  MIC99: 250 µg/mL (≈ 461 µM)
[2]
  inhibition of growth at 1000 µg/mL: 98%

## CC1=C(c2nnc(/N=C3\C(=O)Nc4ccc(F)cc43)s2)C(c2ccccc2)NC(=O)N1 (stereo not drawn)
[1]
  MIC: 50 µg/mL (≈ 115 µM)
Aspergillus clavatus
  MIC: 200 µg/mL (≈ 460 µM)
Aspergillus niger
  MIC: 100 µg/mL (≈ 230 µM)
Candida albicans
  MIC: 100 µg/mL (≈ 230 µM)
Bacillus subtilis
  MIC99: 100 µg/mL (≈ 230 µM)
Streptococcus pyogenes
  MIC99: 100 µg/mL (≈ 230 µM)
Staphylococcus aureus
  MIC99: 62.5 µg/mL (≈ 144 µM)
Salmonella typhi; Salmonella enterica
  MIC99: 100 µg/mL (≈ 230 µM)
Klebsiella pneumoniae
  MIC99: 100 µg/mL (≈ 230 µM)
Escherichia coli
  MIC99: 100 µg/mL (≈ 230 µM)
Pseudomonas aeruginosa
  MIC99: 62.5 µg/mL (≈ 144 µM)
[3]
  inhibition of growth at 50 µg/mL: 99%

## CC1=C(c2nnc(/N=C3\C(=O)Nc4ccc(Br)cc43)s2)C(c2ccccc2)NC(=S)N1 (stereo not drawn)
[1]
  MIC: 250 µg/mL (≈ 489 µM)
Aspergillus clavatus
  MIC: 500 µg/mL (≈ 978 µM)
Aspergillus niger
  MIC: 500 µg/mL (≈ 978 µM)
Candida albicans
  MIC: 500 µg/mL (≈ 978 µM)
Bacillus subtilis
  MIC99: 100 µg/mL (≈ 196 µM)
Streptococcus pyogenes
  MIC99: 100 µg/mL (≈ 196 µM)
Staphylococcus aureus
  MIC99: 100 µg/mL (≈ 196 µM)
Salmonella typhi; Salmonella enterica
  MIC99: 250 µg/mL (≈ 489 µM)
Klebsiella pneumoniae
  MIC99: 200 µg/mL (≈ 391 µM)
Escherichia coli
  MIC99: 200 µg/mL (≈ 391 µM)
Pseudomonas aeruginosa
  MIC99: 200 µg/mL (≈ 391 µM)
[4]
  inhibition of growth at 250 µg/mL: 98%

## NYSTATIN
Aspergillus clavatus
  MIC: 100 µg/mL
Aspergillus niger
  MIC: 100 µg/mL
Candida albicans
  MIC: 100 µg/mL

## CC1=C(c2nnc(/N=C3\C(=O)Nc4ccc(Cl)cc43)s2)C(c2ccccc2)NC(=O)N1 (stereo not drawn)
[1]
  MIC: 100 µg/mL (≈ 222 µM)
Aspergillus clavatus
  MIC: 500 µg/mL (≈ 1110 µM)
Aspergillus niger
  MIC: 500 µg/mL (≈ 1110 µM)
Candida albicans
  MIC: > 1000 µg/mL
Bacillus subtilis
  MIC99: 200 µg/mL (≈ 444 µM)
Streptococcus pyogenes
  MIC99: 200 µg/mL (≈ 444 µM)
Staphylococcus aureus
  MIC99: 200 µg/mL (≈ 444 µM)
Salmonella typhi; Salmonella enterica
  MIC99: 200 µg/mL (≈ 444 µM)
Klebsiella pneumoniae
  MIC99: 200 µg/mL (≈ 444 µM)
Escherichia coli
  MIC99: 100 µg/mL (≈ 222 µM)
Pseudomonas aeruginosa
  MIC99: 200 µg/mL (≈ 444 µM)
[5]
  inhibition of growth at 100 µg/mL: 98%

## CC1=C(c2nnc(/N=C3\C(=O)Nc4ccc([N+](=O)[O-])cc43)s2)C(c2ccccc2)NC(=S)N1 (stereo not drawn)
[1]
  MIC: 62.5 µg/mL (≈ 131 µM)
Aspergillus clavatus
  MIC: 250 µg/mL (≈ 524 µM)
Aspergillus niger
  MIC: 100 µg/mL (≈ 209 µM)
Candida albicans
  MIC: 250 µg/mL (≈ 524 µM)
Bacillus subtilis
  MIC99: 100 µg/mL (≈ 209 µM)
Streptococcus pyogenes
  MIC99: 200 µg/mL (≈ 419 µM)
Staphylococcus aureus
  MIC99: 100 µg/mL (≈ 209 µM)
Salmonella typhi; Salmonella enterica
  MIC99: 100 µg/mL (≈ 209 µM)
Klebsiella pneumoniae
  MIC99: 100 µg/mL (≈ 209 µM)
Escherichia coli
  MIC99: 62.5 µg/mL (≈ 131 µM)
Pseudomonas aeruginosa
  MIC99: 100 µg/mL (≈ 209 µM)
[6]
  inhibition of growth at 62.5 µg/mL: 99%

## GENTAMICIN
Bacillus subtilis
  MIC99: 0.5 µg/mL
Streptococcus pyogenes
  MIC99: 0.5 µg/mL
Staphylococcus aureus
  MIC99: 0.25 µg/mL
Salmonella typhi; Salmonella enterica subsp. enterica serovar Typhi
  MIC99: 1 µg/mL
Klebsiella pneumoniae
  MIC99: 0.05 µg/mL
Escherichia coli
  MIC99: 0.05 µg/mL
Pseudomonas aeruginosa
  MIC99: 1 µg/mL

## NNC(=O)c1ccncc1 [ISONIAZID]
[1]
  MIC: 0.2 µg/mL (≈ 1.46 µM)
[7]
  inhibition of growth at 0.2 µg/mL: 99%

## CC1=C(c2nnc(/N=C3\C(=O)Nc4ccc(I)cc43)s2)C(c2ccccc2)NC(=S)N1 (stereo not drawn)
[1]
  MIC: 1000 µg/mL (≈ 1790 µM)
Aspergillus clavatus
  MIC: > 1000 µg/mL
Aspergillus niger
  MIC: > 1000 µg/mL
Candida albicans
  MIC: > 1000 µg/mL
Bacillus subtilis
  MIC99: 200 µg/mL (≈ 358 µM)
Streptococcus pyogenes
  MIC99: 200 µg/mL (≈ 358 µM)
Staphylococcus aureus
  MIC99: 200 µg/mL (≈ 358 µM)
Salmonella typhi; Salmonella enterica
  MIC99: 250 µg/mL (≈ 448 µM)
Klebsiella pneumoniae
  MIC99: 200 µg/mL (≈ 358 µM)
Escherichia coli
  MIC99: 250 µg/mL (≈ 448 µM)
Pseudomonas aeruginosa
  MIC99: 250 µg/mL (≈ 448 µM)
[2]
  inhibition of growth at 1000 µg/mL: 98%

## CC1=C(c2nnc(/N=C3\C(=O)Nc4ccc(Br)cc43)s2)C(c2ccccc2)NC(=O)N1 (stereo not drawn)
[1]
  MIC: 500 µg/mL (≈ 1010 µM)
Aspergillus clavatus
  MIC: > 1000 µg/mL
Aspergillus niger
  MIC: 500 µg/mL (≈ 1010 µM)
Candida albicans
  MIC: 500 µg/mL (≈ 1010 µM)
Bacillus subtilis
  MIC99: 100 µg/mL (≈ 202 µM)
Streptococcus pyogenes
  MIC99: 100 µg/mL (≈ 202 µM)
Staphylococcus aureus
  MIC99: 100 µg/mL (≈ 202 µM)
Salmonella typhi; Salmonella enterica
  MIC99: 250 µg/mL (≈ 505 µM)
Klebsiella pneumoniae
  MIC99: 200 µg/mL (≈ 404 µM)
Escherichia coli
  MIC99: 250 µg/mL (≈ 505 µM)
Pseudomonas aeruginosa
  MIC99: 250 µg/mL (≈ 505 µM)
[8]
  inhibition of growth at 500 µg/mL: 98%
